Measurements as given in ChEMBL document CHEMBL1212705, “Gene expression signatures and small-molecule compounds link a protein kinase to Plasmodium falciparum motility” (Nat Chem Biol, 2008).
Activity calls are given as the source filed them. No cut-off for these calls is given here.

How the values were obtained:
Plasmodium falciparum [1] = experiment: Binding affinity to Plasmodium falciparum PF14_0075 at 2.5 mM by LC/MS/MS analysis
In short: (§1)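 P. falciparum parasite lysate was incubated with agarose-immobilized inhibitor and washed extensively. Retained proteins were eluted with urea, resolved by SDS-PAGE and identified by LC/MS/MS. In a competition arm, free inhibitor (2.5 mM) was added to the lysate before incubation with the beads under identical conditions.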

Plasmodium falciparum [2] = experiment: Binding affinity to Plasmodium falciparum PFF0160c at 2.5 mM by LC/MS/MS analysis; in short: as §1
Plasmodium yoelii = experiment: Antiplasmodial activity blood stage Plasmodium yoelii infected in BALB/c mice (Mus musculus) assessed as delay in onset of parasitaemia at 10 mg/kg, perorally BID for 6 days measured after 6 days post infection by Peter's test; format: functional, organism-based; design: dose 10 mg/kg
Plasmodium falciparum [3] = experiment: Binding affinity to Plasmodium falciparum PFC0720w at 2.5 mM by LC/MS/MS analysis; in short: as §1
Toxoplasma gondii [4] = experiment: Antimicrobial activity against Toxoplasma gondii […] infected in african green monkey BSC1 cells assessed as parasite invasion at 25 uM after 48 hrs by microscopy relative to control; format: functional, BSC-1
Plasmodium falciparum [5] = experiment: Binding affinity to Plasmodium falciparum PF11_0191 at 2.5 mM by LC/MS/MS analysis; in short: as §1
Plasmodium falciparum [6] = experiment: Antimicrobial activity against Plasmodium falciparum schizonts infected in human erythrocytes assessed as minimal effect on parasite cell cycle at 450 nM treated 36 hrs after release of ring stage by microscopy
Plasmodium falciparum [7] = experiment: Binding affinity to Plasmodium falciparum PF08_0054 at 2.5 mM by LC/MS/MS analysis; in short: as §1
[8] = Cytotoxicity against human Hep2 cells after 72 hrs by Cell Titer Glo assay; format: cell-based, HEp-2; conditions: read-out: ED50
In short: (§2)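 Cells seeded at 250 per well in DMEM with 5% fetal bovine serum. Compound added the next day, followed by 72 h culture to match the parasite proliferation assay. Viability read by Cell Titer Glo luminescence.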

Plasmodium falciparum [9] = experiment: Binding affinity to Plasmodium falciparum PF13_0304 at 2.5 mM by LC/MS/MS analysis; in short: as §1
Plasmodium falciparum [10] = experiment: Binding affinity to Plasmodium falciparum PFI0875w at 2.5 mM by LC/MS/MS analysis; in short: as §1
Plasmodium falciparum [11] = experiment: Upregulation of proteasome gene expression in Plasmodium falciparum at 460 nM after 48 hrs by microarray analysis; format: functional, organism-based
In short: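 P. falciparum 3D7 was grown in human O+ erythrocytes. Heterogeneous, unsynchronized parasites were incubated with 460 nM compound for 24 or 48 h, then compared with untreated parasites on a full-genome microarray. Transcript changes were called by a statistical test.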

Toxoplasma gondii [12] = experiment: Antimicrobial activity against Toxoplasma gondii […] infected in african green monkey BSC1 cells assessed as parasite invasion at 3.1 uM after 48 hrs by microscopy relative to control; format: functional, BSC-1
[13] = Cytotoxicity against human HuH7 cells after 72 hrs by Cell Titer Glo assay; format: cell-based, Huh-7; conditions: read-out: ED50; in short: as §2
Plasmodium falciparum [14] = experiment: Antiplasmodial activity against Plasmodium falciparum 3D7 after 72 hrs by SYBR green assay; format: functional, organism-based; conditions: 3D7, 72 h
Plasmodium falciparum [15] = experiment: Binding affinity to Plasmodium falciparum PFL1170w at 2.5 mM by LC/MS/MS analysis; in short: as §1
Plasmodium falciparum [16] = experiment: Antiplasmodial activity against multidrug-resistant Plasmodium falciparum FCB after 72 hrs by SYBR green assay; format: functional, organism-based
In short: (§3)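 Parasites grown in human O+ erythrocytes in RPMI with human serum and albumax. For the assay, serially diluted compounds were added to screening medium (RPMI, 4.16 mg/ml albumax) at 2.5% hematocrit and 0.3% parasitemia, then incubated 72 h in 93% N2/4% CO2/3% O2. DMSO served as baseline and uninfected erythrocytes as background. SYBR Green fluorescence was read at 520 nm to give EC50.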

Plasmodium falciparum [17] = experiment: Binding affinity to Plasmodium falciparum PF08_0003 at 2.5 mM by LC/MS/MS analysis; in short: as §1
Plasmodium falciparum [18] = experiment: Antimicrobial activity against Plasmodium falciparum schizonts infected in human erythrocytes assessed as minimal effect on parasite cell cycle at 450 nM treated 24 hrs after release of ring stage by microscopy
Plasmodium falciparum [19] = experiment: Binding affinity to Plasmodium falciparum PFL1545c at 2.5 mM by LC/MS/MS analysis; in short: as §1
[20] = Half life in BALB/c mouse 20 mg/kg single oral dose by LC/MS/MS analysis; conditions: in vivo
Plasmodium falciparum [21] = experiment: Binding affinity to Plasmodium falciparum PFI0235w at 2.5 mM by LC/MS/MS analysis; in short: as §1
[22] = Cytotoxicity against CHO cells after 72 hrs by Cell Titer Glo assay; format: cell-based, Cricetulus griseus; conditions: chinese hamster, read-out: ED50
In short: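 Cells were seeded at 250 per well in DMEM with 5% FBS in 1,536-well plates, and compound was added the next day. Culture ran 72 h, matching the parasite proliferation assay. Viability was read by Cell Titer Glo luminescence, and EC50 was derived.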

Toxoplasma gondii [23] = experiment: Antimicrobial activity against Toxoplasma gondii […] infected in african green monkey BSC1 cells assessed as parasite invasion at 50 uM after 90 mins by microscopy relative to control
Plasmodium falciparum [24] = experiment: Antiplasmodial activity against chloroquine-resistant Plasmodium falciparum W2 after 72 hrs by SYBR green assay; format: functional, organism-based; conditions: W2, 72 h; in short: as §3

For `N[C@H]1CC[C@H](Nc2nc(Nc3ccc(C(=O)N4CCCCC4)cc3)c3ncn(-c4cccc(F)c4)c3n2)CC1` [PURFALCAMINE], the Activity (Plasmodium falciparum [1]) was “inactive”, the Activity (Plasmodium falciparum [2]) was “inactive” and the Activity (Plasmodium yoelii) was “Active”. The Activity (Plasmodium falciparum [3]) was “inactive”, the Activity (Toxoplasma gondii [4]) was “<=20%” and the Activity (Plasmodium falciparum [5]) was “inactive”. The Activity (Plasmodium falciparum [6]) was “Active”, the Activity (Plasmodium falciparum [7]) was “inactive” and the CC50 at 72 h [8] was 7240 nM. The Activity (Plasmodium falciparum [9]) was “inactive”, the Activity (Plasmodium falciparum [10]) was “inactive” and the Activity (Plasmodium falciparum [11]) was “Active”. It also gave an Activity (Toxoplasma gondii [12]) of 60%, a CC50 at 72 h [13] of 5480 nM and an EC50 (Plasmodium falciparum [14]) of 230 nM. For the same compound, the Activity (Plasmodium falciparum [15]) was “inactive”, the EC50 (Plasmodium falciparum [16]) was 169 nM and the Activity (Plasmodium falciparum [17]) was “inactive”. For the same compound, the Activity (Plasmodium falciparum [18]) was “Active”, the Activity (Plasmodium falciparum [19]) was “inactive” and the half-life [20] was 3.1 h. The Activity (Plasmodium falciparum [21]) was “inactive”, the CC50 at 72 h [22] was 12300 nM and the Activity (Toxoplasma gondii [23]) was “<=20%”. The EC50 (Plasmodium falciparum [24]) was 179 nM.
